# Measured values from ChEMBL document CHEMBL5331127, “Discovery of ARD-2051 as a Potent and Orally Efficacious Proteolysis Targeting Chimera (PROTAC) Degrader of Androgen Receptor for the Treatment of Advanced Prostate Cancer” (J Med Chem, 2023).
# Molecular target: T1, Androgen receptor (Homo sapiens) (UniProt P10275)
# T1 sequence (whole entry): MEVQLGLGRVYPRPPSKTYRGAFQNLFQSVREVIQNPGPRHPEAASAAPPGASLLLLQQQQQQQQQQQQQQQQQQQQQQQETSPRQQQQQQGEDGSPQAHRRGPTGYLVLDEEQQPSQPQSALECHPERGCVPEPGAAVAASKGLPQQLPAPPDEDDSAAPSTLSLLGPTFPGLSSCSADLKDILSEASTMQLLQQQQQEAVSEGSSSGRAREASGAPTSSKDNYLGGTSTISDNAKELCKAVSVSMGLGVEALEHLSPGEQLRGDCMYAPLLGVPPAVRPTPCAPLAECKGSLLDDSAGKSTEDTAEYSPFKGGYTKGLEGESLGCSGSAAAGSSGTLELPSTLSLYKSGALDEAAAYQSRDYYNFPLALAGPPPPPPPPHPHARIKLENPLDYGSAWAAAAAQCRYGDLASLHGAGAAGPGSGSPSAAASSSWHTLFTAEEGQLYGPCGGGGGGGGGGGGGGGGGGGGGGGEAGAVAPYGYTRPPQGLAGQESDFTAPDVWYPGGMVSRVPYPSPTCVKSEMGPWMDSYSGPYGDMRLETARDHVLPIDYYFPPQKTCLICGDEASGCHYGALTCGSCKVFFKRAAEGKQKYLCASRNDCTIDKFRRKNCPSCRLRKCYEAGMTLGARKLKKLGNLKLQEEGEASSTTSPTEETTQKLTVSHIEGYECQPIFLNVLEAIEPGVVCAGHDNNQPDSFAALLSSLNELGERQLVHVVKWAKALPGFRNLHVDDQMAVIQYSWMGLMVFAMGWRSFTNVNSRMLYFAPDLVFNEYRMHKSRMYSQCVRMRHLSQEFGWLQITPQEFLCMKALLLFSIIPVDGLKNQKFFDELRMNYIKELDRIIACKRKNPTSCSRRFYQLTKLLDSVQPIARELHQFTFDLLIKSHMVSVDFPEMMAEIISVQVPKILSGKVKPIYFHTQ
# Experiment: Induction of androgen receptor degradation in human VCaP cells at 0.01 uM after 24 hrs by Western blotting analysis relative to control
# Type: cell-based
# In short: (§1)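 VCaP cells treated for 24 h at 10, 100 or 1000 nM. AR protein measured by Western blotting.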
row,SMILES,Activity [%]
1,C[C@H]1CC2(CCN(c3ccc(C(=O)N4CCC(N5CCN(c6ccc7c(c6)C(=O)N(C6CCC(=O)NC6=O)C7=O)CC5)CC4)cc3)CC2)CN1c1ccc(C#N)c(Cl)c1 (some centres not stated),78
2,N#Cc1ccc(N2CCC3(CCN(C(=O)c4ccc(N5CCN(C6CCN(c7ccc8c(c7)C(=O)N(C7CCC(=O)NC7=O)C8=O)CC6)CC5)cc4)CC3)C2)cc1Cl (configuration not stated),< 5
3,N#Cc1ccc(N2CCC3(CCN(c4ccc(C(=O)N5CCCN(C6CCN(c7ccc8c(c7)C(=O)N(C7CCC(=O)NC7=O)C8=O)CC6)CCC5)cc4)CC3)C2)cc1Cl (configuration not stated),< 5
4,N#Cc1ccc(N2CCC3(CCN(c4ccc(C(=O)N5CCC6(C5)CN(C5CCN(c7ccc8c(c7)C(=O)N(C7CCC(=O)NC7=O)C8=O)CC5)C6)cc4)CC3)C2)cc1Cl (configuration not stated),20
5,C[C@@H]1N(c2ccc(C#N)c(Cl)c2)CCC12CCN(c1ccc(C(=O)N3CCN(C4CN(c5ccc6c(c5)C(=O)N(C5CCC(=O)NC5=O)C6=O)C4)CC3)cc1)CC2 (some centres not stated),84
6,C[C@H]1N(c2ccc(C#N)c(Cl)c2)CCC12CCN(c1ccc(C(=O)N3CCN(C4CN(c5ccc6c(c5)C(=O)N(C5CCC(=O)NC5=O)C6=O)C4)CC3)cc1)CC2 (some centres not stated),46
7,N#Cc1ccc(N2CCC3(CCN(C(=O)c4ccc(C(=O)N5CCN(CC6CCN(c7ccc8c(c7)C(=O)N(C7CCC(=O)NC7=O)C8=O)CC6)CC5)cc4)CC3)C2)cc1Cl (configuration not stated),< 5
8,N#Cc1ccc(N2CCC3(CCN(c4ccc(C(=O)N5CC6(C5)CN(C5CCN(c7ccc8c(c7)C(=O)N(C7CCC(=O)NC7=O)C8=O)CC5)C6)cc4)CC3)C2)cc1Cl (configuration not stated),< 5
9,C[C@H]1CC2(CCN(c3ccc(C(=O)N4CCN(CC5CN(c6ccc7c(c6)C(=O)N(C6CCC(=O)NC6=O)C7=O)C5)CC4)cc3)CC2)CN1c1ccc(C#N)c(Cl)c1 (some centres not stated),> 90
10,C[C@H]1CC2(CCN(c3ccc(C(=O)N4CC5(C4)CN(c4ccc6c(c4)C(=O)N(C4CCC(=O)NC4=O)C6=O)C5)cc3)CC2)CN1c1ccc(C#N)c(Cl)c1 (some centres not stated),79
11,N#Cc1ccc(N2CCC3(CCN(c4ccc(C(=O)N5CCCN(C6CCN(c7ccc8c(c7)C(=O)N(C7CCC(=O)NC7=O)C8=O)CC6)CC5)cc4)CC3)C2)cc1Cl (configuration not stated),45
12,C[C@H]1CC2(CCN(c3ccc(C(=O)N4CCC(C5CN(c6ccc7c(c6)C(=O)N(C6CCC(=O)NC6=O)C7=O)C5)CC4)cc3)CC2)CN1c1ccc(C#N)c(Cl)c1 (some centres not stated),12
13,N#Cc1ccc(N2CCC3(CCN(c4ccc(C(=O)N5CCN(CC6CCN(c7ccc8c(c7)C(=O)N(C7CCC(=O)NC7=O)C8=O)CC6)CC5)cc4)CC3)C2)cc1Cl (configuration not stated),24
14,C[C@H]1CC2(CCN(c3ccc(C(=O)N4CCN(C5(C#N)CN(c6ccc7c(c6)C(=O)N(C6CCC(=O)NC6=O)C7=O)C5)CC4)cc3)CC2)CN1c1ccc(C#N)c(Cl)c1 (some centres not stated),81

# Molecular target: T1, Androgen receptor (Homo sapiens)
# Experiment: Induction of androgen receptor degradation in human VCaP cells at 0.1 uM after 24 hrs by Western blotting analysis relative to control
# Type: cell-based
# In short: as §1
row,SMILES,Activity [%]
1,C[C@H]1CC2(CCN(c3ccc(C(=O)N4CCC(N5CCN(c6ccc7c(c6)C(=O)N(C6CCC(=O)NC6=O)C7=O)CC5)CC4)cc3)CC2)CN1c1ccc(C#N)c(Cl)c1 (some centres not stated),> 95
2,N#Cc1ccc(N2CCC3(CCN(C(=O)c4ccc(N5CCN(C6CCN(c7ccc8c(c7)C(=O)N(C7CCC(=O)NC7=O)C8=O)CC6)CC5)cc4)CC3)C2)cc1Cl (configuration not stated),43
3,N#Cc1ccc(N2CCC3(CCN(c4ccc(C(=O)N5CCCN(C6CCN(c7ccc8c(c7)C(=O)N(C7CCC(=O)NC7=O)C8=O)CC6)CCC5)cc4)CC3)C2)cc1Cl (configuration not stated),54
4,N#Cc1ccc(N2CCC3(CCN(c4ccc(C(=O)N5CCC6(C5)CN(C5CCN(c7ccc8c(c7)C(=O)N(C7CCC(=O)NC7=O)C8=O)CC5)C6)cc4)CC3)C2)cc1Cl (configuration not stated),60
5,C[C@@H]1N(c2ccc(C#N)c(Cl)c2)CCC12CCN(c1ccc(C(=O)N3CCN(C4CN(c5ccc6c(c5)C(=O)N(C5CCC(=O)NC5=O)C6=O)C4)CC3)cc1)CC2 (some centres not stated),> 95
6,C[C@H]1N(c2ccc(C#N)c(Cl)c2)CCC12CCN(c1ccc(C(=O)N3CCN(C4CN(c5ccc6c(c5)C(=O)N(C5CCC(=O)NC5=O)C6=O)C4)CC3)cc1)CC2 (some centres not stated),68
7,N#Cc1ccc(N2CCC3(CCN(C(=O)c4ccc(C(=O)N5CCN(CC6CCN(c7ccc8c(c7)C(=O)N(C7CCC(=O)NC7=O)C8=O)CC6)CC5)cc4)CC3)C2)cc1Cl (configuration not stated),< 5
8,N#Cc1ccc(N2CCC3(CCN(c4ccc(C(=O)N5CC6(C5)CN(C5CCN(c7ccc8c(c7)C(=O)N(C7CCC(=O)NC7=O)C8=O)CC5)C6)cc4)CC3)C2)cc1Cl (configuration not stated),46
9,C[C@H]1CC2(CCN(c3ccc(C(=O)N4CCN(CC5CN(c6ccc7c(c6)C(=O)N(C6CCC(=O)NC6=O)C7=O)C5)CC4)cc3)CC2)CN1c1ccc(C#N)c(Cl)c1 (some centres not stated),> 95
10,C[C@H]1CC2(CCN(c3ccc(C(=O)N4CC5(C4)CN(c4ccc6c(c4)C(=O)N(C4CCC(=O)NC4=O)C6=O)C5)cc3)CC2)CN1c1ccc(C#N)c(Cl)c1 (some centres not stated),> 95
11,N#Cc1ccc(N2CCC3(CCN(c4ccc(C(=O)N5CCCN(C6CCN(c7ccc8c(c7)C(=O)N(C7CCC(=O)NC7=O)C8=O)CC6)CC5)cc4)CC3)C2)cc1Cl (configuration not stated),80
12,C[C@H]1CC2(CCN(c3ccc(C(=O)N4CCC(C5CN(c6ccc7c(c6)C(=O)N(C6CCC(=O)NC6=O)C7=O)C5)CC4)cc3)CC2)CN1c1ccc(C#N)c(Cl)c1 (some centres not stated),64
13,N#Cc1ccc(N2CCC3(CCN(c4ccc(C(=O)N5CCN(CC6CCN(c7ccc8c(c7)C(=O)N(C7CCC(=O)NC7=O)C8=O)CC6)CC5)cc4)CC3)C2)cc1Cl (configuration not stated),80
14,C[C@H]1CC2(CCN(c3ccc(C(=O)N4CCN(C5(C#N)CN(c6ccc7c(c6)C(=O)N(C6CCC(=O)NC6=O)C7=O)C5)CC4)cc3)CC2)CN1c1ccc(C#N)c(Cl)c1 (some centres not stated),93

# Molecular target: T1, Androgen receptor (Homo sapiens)
# Experiment: Induction of androgen receptor degradation in human VCaP cells at 1 uM after 24 hrs by Western blotting analysis relative to control
# Type: cell-based
# In short: as §1
row,SMILES,Activity [%]
1,C[C@H]1CC2(CCN(c3ccc(C(=O)N4CCC(N5CCN(c6ccc7c(c6)C(=O)N(C6CCC(=O)NC6=O)C7=O)CC5)CC4)cc3)CC2)CN1c1ccc(C#N)c(Cl)c1 (some centres not stated),> 95
2,N#Cc1ccc(N2CCC3(CCN(C(=O)c4ccc(N5CCN(C6CCN(c7ccc8c(c7)C(=O)N(C7CCC(=O)NC7=O)C8=O)CC6)CC5)cc4)CC3)C2)cc1Cl (configuration not stated),56
3,N#Cc1ccc(N2CCC3(CCN(c4ccc(C(=O)N5CCCN(C6CCN(c7ccc8c(c7)C(=O)N(C7CCC(=O)NC7=O)C8=O)CC6)CCC5)cc4)CC3)C2)cc1Cl (configuration not stated),54
4,N#Cc1ccc(N2CCC3(CCN(c4ccc(C(=O)N5CCC6(C5)CN(C5CCN(c7ccc8c(c7)C(=O)N(C7CCC(=O)NC7=O)C8=O)CC5)C6)cc4)CC3)C2)cc1Cl (configuration not stated),82
5,C[C@@H]1N(c2ccc(C#N)c(Cl)c2)CCC12CCN(c1ccc(C(=O)N3CCN(C4CN(c5ccc6c(c5)C(=O)N(C5CCC(=O)NC5=O)C6=O)C4)CC3)cc1)CC2 (some centres not stated),> 95
6,C[C@H]1N(c2ccc(C#N)c(Cl)c2)CCC12CCN(c1ccc(C(=O)N3CCN(C4CN(c5ccc6c(c5)C(=O)N(C5CCC(=O)NC5=O)C6=O)C4)CC3)cc1)CC2 (some centres not stated),91
7,N#Cc1ccc(N2CCC3(CCN(C(=O)c4ccc(C(=O)N5CCN(CC6CCN(c7ccc8c(c7)C(=O)N(C7CCC(=O)NC7=O)C8=O)CC6)CC5)cc4)CC3)C2)cc1Cl (configuration not stated),33
8,N#Cc1ccc(N2CCC3(CCN(c4ccc(C(=O)N5CC6(C5)CN(C5CCN(c7ccc8c(c7)C(=O)N(C7CCC(=O)NC7=O)C8=O)CC5)C6)cc4)CC3)C2)cc1Cl (configuration not stated),73
9,C[C@H]1CC2(CCN(c3ccc(C(=O)N4CCN(CC5CN(c6ccc7c(c6)C(=O)N(C6CCC(=O)NC6=O)C7=O)C5)CC4)cc3)CC2)CN1c1ccc(C#N)c(Cl)c1 (some centres not stated),> 95
10,C[C@H]1CC2(CCN(c3ccc(C(=O)N4CC5(C4)CN(c4ccc6c(c4)C(=O)N(C4CCC(=O)NC4=O)C6=O)C5)cc3)CC2)CN1c1ccc(C#N)c(Cl)c1 (some centres not stated),> 95
11,N#Cc1ccc(N2CCC3(CCN(c4ccc(C(=O)N5CCCN(C6CCN(c7ccc8c(c7)C(=O)N(C7CCC(=O)NC7=O)C8=O)CC6)CC5)cc4)CC3)C2)cc1Cl (configuration not stated),92
12,C[C@H]1CC2(CCN(c3ccc(C(=O)N4CCC(C5CN(c6ccc7c(c6)C(=O)N(C6CCC(=O)NC6=O)C7=O)C5)CC4)cc3)CC2)CN1c1ccc(C#N)c(Cl)c1 (some centres not stated),92
13,N#Cc1ccc(N2CCC3(CCN(c4ccc(C(=O)N5CCN(CC6CCN(c7ccc8c(c7)C(=O)N(C7CCC(=O)NC7=O)C8=O)CC6)CC5)cc4)CC3)C2)cc1Cl (configuration not stated),> 95
14,C[C@H]1CC2(CCN(c3ccc(C(=O)N4CCN(C5(C#N)CN(c6ccc7c(c6)C(=O)N(C6CCC(=O)NC6=O)C7=O)C5)CC4)cc3)CC2)CN1c1ccc(C#N)c(Cl)c1 (some centres not stated),88
